# SR-BI uptake up = SR-BI HDL lipid transfer activation; CHO ldlA[mSR-BI] cells, DiI-HDL uptake fluorescence, 3 h; 100 = double the neutral-control signal; activation, % at 12.5 µM; 0.096% of 320,000 active;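 active = mean replicate activation of at least 60% and every replicate at or above 60%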;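 note: 0% = median plate neutral-control signal and 100% = twice that signal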
#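 material = CHO ldlA[mSR-BI] cells | medium = Ham's F12 with 0.5% BSA, HEPES 25 mM, pH 7.4 | reagent = fluorescent DiI-HDL, 10 µg/mL final | compound dosing = single-point compound dose | incubation = 3 h, 37 °C | measured by = bottom-read fluorescence, 550/595 nm | measure = HDL uptake via cellular fluorescence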
# AHR act = human AHR activation; P35869; 2.5% of 320,000 active; activation, % at 5 µM; AHR-responsive luciferase reporter cells, luminescence; in the data active = activation above about 47%;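 note: 0% = vehicle wells and 100% = reference agonist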
# SR-BI HDL uptake = mouse SR-BI HDL lipid transfer inhibition | ldlA[mSR-BI] CHO cells, DiI-HDL uptake fluorescence, 3 h | inhibition, % at 12.5 µM | 0.96% of 320,000 active | AID 488896;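 active = mean replicate inhibition of at least 70% and a set share of replicates each scoring 70 or more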;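 note: 0% = median of neutral control wells and 100% = median of positive control wells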
# Target sequence (Q61009 whole entry, looked up): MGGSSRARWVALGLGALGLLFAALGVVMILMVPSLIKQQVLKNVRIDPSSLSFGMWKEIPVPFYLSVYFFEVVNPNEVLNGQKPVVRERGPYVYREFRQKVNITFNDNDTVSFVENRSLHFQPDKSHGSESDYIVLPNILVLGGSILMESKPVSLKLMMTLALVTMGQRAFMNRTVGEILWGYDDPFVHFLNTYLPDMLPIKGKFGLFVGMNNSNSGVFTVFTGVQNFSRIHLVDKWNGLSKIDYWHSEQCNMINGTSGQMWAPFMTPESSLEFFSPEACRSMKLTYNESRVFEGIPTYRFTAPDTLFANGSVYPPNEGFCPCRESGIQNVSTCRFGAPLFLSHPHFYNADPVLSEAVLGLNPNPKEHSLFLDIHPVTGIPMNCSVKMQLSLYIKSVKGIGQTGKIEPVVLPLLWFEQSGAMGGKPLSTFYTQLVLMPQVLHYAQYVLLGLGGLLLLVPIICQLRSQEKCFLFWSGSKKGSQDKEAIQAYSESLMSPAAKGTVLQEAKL
# ABCB6 inh MLPCN = human ABCB6 transporter inhibition | Q9NP58 | K562-ABCB6 porphyrin accumulation, flow cytometry, 1 h; stronger effect = lower value | fluorescence ratio to DMSO, % at 10 µM | 0.19% of 360,000 active | AID 602162;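 active = fluorescence ratio to DMSO below 75%, the collection mean minus 3 SD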;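 note: signal is porphyrin accumulated inside mitochondria; 100% equals median channel fluorescence of DMSO control wells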
# FXN GAA850 act = increases GAA850 frataxin promoter reporter activity. 0.56% of 360,000 active. HEK293 lucGAA850 FXN promoter luciferase reporter, 24 h; percent of 10 µM SAHA response. activation, % at 6 µM;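 active = activation above the average of all compounds screened plus 3 SD, cutoff fixed separately per campaign, cut at about 7.5% in these data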;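 note: 0% = DMSO wells and 100% = 10 µM SAHA wells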
# HIF act = HIF pathway transcriptional activation; U2OS HRE-luciferase reporter, luminescence; normalized: DMSO 0%, desferrioxamine 100%; activation, % at 7.5 µM (by protocol); 0.32% of 300,000 active;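 active = mean activation of at least 10% of the iron chelator positive control signal, with at least half of replicates also reaching 10%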
# Starred values were filed as active, the others as inactive; ? = inconclusive; nt = no result shown. In the library only some 3.9% were active in any assay of this set; here they are far more common.
SMILES,SR-BI uptake up,AHR act,SR-BI HDL uptake,ABCB6 inh MLPCN,FXN GAA850 act,HIF act
COc1ccccc1NS(=O)(=O)c1cccc(C(=O)N/N=C(\C)c2ccc(-n3ccnc3)cc2)c1,-70,67*,70,98,-2,1
c1ccc2c(c1)-c1nc3ccccc3cc1C2N1CCCCC1 (configuration not stated),nt,nt,nt,96,1,nt
Cc1ccc(S(=O)(=O)NCCC(=O)OCC(=O)Nc2cccc(S(=O)(=O)NC3=NCCCCC3)c2)cc1,-14,0,14,97,0,0
Cc1[nH]c2ccc(-c3nnc(SCC(=O)c4ccc(F)cc4)o3)cc2c1C,-2,7,2,98,0,0
Cc1cc(N2CCCCC2)nc2c(C)cccc12,-24,3,24,98,2,0
Cc1ccc(C2=NS(=O)(=O)N(C)C(C(=O)Nc3cc(C)n(CC(=O)N4CCC(C)CC4)n3)=C2)cc1,-86,1,86*,104,-1,-1
Cc1ccc(S(=O)(=O)Nc2ccc3c(c2)nc(CCN2CCN(c4ccccn4)CC2)n3C)cc1,-34,1,34,95,1,0
O=C(Nc1ccc(Cl)c(NC(=O)c2cccs2)c1)c1ccco1,-22,75*,22,99,1,1
COCc1cc(C)nc2sc(C(=O)OC(C)C)c(N)c12,-26,72*,26,106,5,1
COc1ccc(O)c(/C=N/NC(=O)c2ccc(N3CCCC3=O)cc2)c1,nt,5,nt,97,-2,1
COc1ccc([C@@H]2[C@@H]3C(=O)N(C(C)(C)C)C(=O)[C@@H]3[C@]3(C)C(=O)N(c4cccc(F)c4)C(=O)N23)cc1,7,3,-7,96,2,-1
COc1cccc(C(=O)Nc2cc(C(F)(F)F)ccc2Cl)c1,-44,60*,44,92,3,0
O=C(NCCS(=O)(=O)N1CCN(c2cccc(Cl)c2)CC1)C1CC1,-21,-2,21,97,0,-1
O=C(Nc1nccs1)c1cc(N2CCOCC2)nc2ccccc12,-8,76*,8,112,1,0
CCn1nc(NC(=O)c2cccnc2)c2cc3cccc(C)c3nc21,-43,68*,43,99,-2,0
Cc1ccccc1C(=O)N1[C@@H](C(C)C)COc2cc(Br)ccc2S1(=O)=O,-8,nt,8,96,1,nt
CCCCNc1c(-c2ccc(-c3ccc(C(C)=O)cc3)c(OC)c2)nc2cc(C)ccn12,-72,-1,72*,101,-1,nt
CCOC(=O)c1ccc(N2Cc3ccccc3C2=NC(=O)c2cccc([N+](=O)[O-])c2)cc1,nt,5,nt,90,7.8*,3
CCCC(=O)Nc1nc(-c2ccccc2)ns1,-30,70*,30,100,4,nt
COc1ccc(/C=N/Nc2nc(-c3cccnc3)nc3ccccc23)c(OC)c1,-45,51*,45,93,-1,-1
c1ccc(C2Oc3ccccc3C3CC(c4cccs4)=NN32)cc1 (configuration not stated),-5,48*,5,100,2,2
Cc1ccc(NC(=O)c2cnc(N3CCN(c4ccccn4)CC3)c3ccccc23)c(Br)c1,-78,9,78*,89,-6,0
COC(=O)c1c(NC(=O)c2c(-c3ccccc3Cl)noc2C)sc2c1CCC2,-50,2,50,96,0,0
C=CCc1c(C)nc(-c2ccccc2)nc1N/N=C/c1ccncc1,-69,61*,69,97,1,3
COc1cc(C(=O)Nc2ccc(Nc3ccccc3)cc2)cc(OC)c1OC,-79,1,79*,102,1,1
SMILES,SR-BI uptake up,AHR act,SR-BI HDL uptake,ABCB6 inh MLPCN,FXN GAA850 act,HIF act
Cc1cccc(C)c1-n1c(C)cc(/C=N/NC(=O)CSc2ncccn2)c1C,-18,-1,18,99,2,-9
CCC1CN(C(=O)NCc2ccc(C)cc2)c2cc(C)ccc2O1 (configuration not stated),-78,nt,78*,96,1,-33
CCCCc1ccc(NC(=O)CC(C)=O)cc1,13,1,-13,102,1,0
O=C(CN1CCCCC1)N1CCCc2ccccc21,2,0,-2,97,-1,90*
CCc1c(C)sc(NC(=S)Nc2nc(C)cc(C)n2)c1C(=O)OC,-24,12,24,97,2,1
O=c1[nH]c2ccc(NC(=S)NCc3ccccc3)cc2[nH]1,3,2,-3,94,2,0
CCC(C)Cn1cnc2c(SCc3ccccc3F)nc(N)nc21 (configuration not stated),-12,nt,12,99,5,nt
Cc1nc(N2CCC(C)CC2)c2c(C)c(C(=O)Nc3cccc(C(F)(F)F)c3)sc2n1,-87,1,87*,97,1,0
C=CCSc1cc(C)nc2c(-c3ccccc3)cnn12,-19,99*,19,98,8,?
O=C(N/N=C/c1sc2ccccc2c1O)c1ccccc1,-118,73*,118*,112,-10,5
O=C(Nc1ccc(N2CCCC2)c(Cl)c1)c1cccc(-c2cc3ccccc3oc2=O)c1,-87,19,87*,94,1,0
Cn1c(N)c(C(C[N+](=O)[O-])c2c(F)cccc2Cl)c(=O)n(C)c1=O (configuration not stated),22,1,-22,96,4,-5
COc1cc(OC)cc(-c2c(-c3cccs3)c3cc(-c4ccn[nH]4)ccc3n2C)c1,-57,64*,57,104,2,nt
COC(=O)C1CCN(S(=O)(=O)CCNC(=O)c2cccc(OC)c2)CC1,-5,-1,5,94,1,2
COc1ccc(C(=O)Cn2c(=N)n(C)c3ccccc32)cc1,-6,76*,6,97,4,2
COc1ccc(OC)c(/C=N/NC(=O)Cc2nc3ccccc3[nH]2)c1,7,57*,-7,102,3,-1
O=C1C2C3C=CC(C3)C2C(=O)N1/N=C/c1cn(Cc2ccccc2)c2ccccc12 (configuration not stated),4,1,-4,106,1,0
Cc1ccc(-c2cc(C(=O)N/N=C/c3c(C)nn(-c4ccccc4)c3C)[nH]n2)cc1,-78,nt,78*,89,0,1
O=C(c1ccco1)N1CCN(c2ncnc3c2[nH]c2ccc(Cl)cc23)CC1,nt,81*,nt,nt,nt,0
COc1ccccc1CC(=O)Nc1cc(OC)c(NC(=O)c2ccccc2)cc1OC,-74,19,?,104,-1,-1
Cc1ccc(/C=N/NC(=O)C2CCN(Cc3ccc(F)cc3Cl)CC2)o1,-12,-1,12,91,1,-2

# Screens (PubChem BioAssay)
